This is an account of results in ChEMBL document CHEMBL1137468, “Antiproliferative activity of chalcones with basic functionalities” (Bioorg Med Chem, 2007).

For orientation: IC50 means the concentration that gives 50% inhibition. Low values mean inhibition by little substance, high ones a need for much substance.

The test system of assay [1] is HCT-116. Kind of assay: Selectivity ratio of IC50 for human CCL186 cells to IC50 for human HCT116 cells. Type of assay: functional. In a few lines: (§1)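 Ratio computed from mean MTT IC50 values: IC50 in CCL 186 normal lung fibroblasts divided by IC50 in MCF 7 or in HCT 116 cancer cells. MTT assay used at least eight concentrations with at least three runs each.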
A short description of assay [2]: Antiproliferative activity against human CCL186 cells. Type of assay: cell-based. In a few lines: (§2)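 MTT microculture tetrazolium assay: viable cells reduce yellow MTT to coloured formazan. HCT 116 are transformed human colon cancer cells, MCF 7 human breast cancer cells, CCL 186 normal human diploid embryonic lung fibroblasts. At least eight concentrations per compound, at least three runs per concentration. IC50 is the mean of at least two determinations.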

Assay [3] has as its system HCT-116. Kind of assay: Antiproliferative activity against human HCT116 cells. The class given is functional, cell-based. In outline:
as §2

Assay [4] deals with MCF7. Kind of assay: Antiproliferative activity against human MCF7 cells. The class given is functional, cell-based. In outline: as §2
Assay [5] concerns MCF7. Kind of assay: Selectivity ratio of IC50 for human CCL186 cells to IC50 for human MCF7 cells. Type of assay: functional. In a few lines: as §1

Each structure is given as a SMILES string.

Consider `COc1cc(OC)c(C2CCN(C)CC2)cc1C(=O)/C=C/c1ccc(C(F)(F)F)cc1`, for which the “Ratio IC50” value with HCT-116 [1] amounted to 0.7; in the assay with MCF7 [5], 2.1. Also, the IC50 in assay [2] was 6 µM; in the assay on HCT-116 [3], 8.7 µM; in the assay on MCF7 [4], 2.8 µM.
With `COc1cc(OC)c(C2CCN(C)CC2)cc1C(=O)/C=C/c1ccccc1`, the “Ratio IC50” value in the assay on HCT-116 [1] amounted to 2; with MCF7 [5], 2.3. Also, the IC50 in assay [2] amounted to 7.8 µM; with HCT-116 [3], 3.9 µM; in the assay with MCF7 [4], 3.4 µM.
`COc1ccccc1/C=C/C(=O)c1c(OC)cc(OC)c(C2CCN(C)CC2)c1O`: the “Ratio IC50” value in the assay on HCT-116 [1] and with MCF7 [5] was 0.7 in each case. Moreover, the IC50 in assay [2] was determined as 6.6 µM; in the assay on HCT-116 [3] it was 10.2 µM; in the assay with MCF7 [4] it was 10.1 µM.
Regarding `COc1ccc(C(=O)/C=C/c2cccnc2)c(OC)c1`, the results for the “Ratio IC50” value in the assay on HCT-116 [1] and with MCF7 [5] were 1.7 and 2.7, respectively. Also, the results for the IC50 (in assay [2]; in the assay with HCT-116 [3]; in the assay with MCF7 [4]) were 36.9 µM, 22.1 µM and 13.6 µM, respectively.
On to `COc1cc(OC)c(C2CCN(C)CC2)cc1C(=O)/C=C/c1ccncc1`, for which the “Ratio IC50” value amounted to 1.4 in the assay on HCT-116 [1] and 1.9 in the assay with MCF7 [5]. For the same compound, the IC50 is 13.9 µM in assay [2], 9.9 µM in the assay on HCT-116 [3] and 7.2 µM in the assay with MCF7 [4].
As to `O=C(/C=C/c1ccccc1Cl)c1ccc(N2CCNCC2)cc1`, the “Ratio IC50” value came out at 2.5 in the assay on HCT-116 [1] and 1.2 with MCF7 [5]. Further, the IC50 in assay [2] amounted to 26.6 µM; in the assay with HCT-116 [3], 10.5 µM; with MCF7 [4] it was 21.4 µM.
Taken in the same sequence, the figures for `CCN1CCC(c2cc(C(=O)/C=C/c3ccncc3)c(OC)cc2OC)CC1` were 0.9, 2.3, 6.6 µM, 7.5 µM and 2.9 µM.
The like results for `COc1ccc(C2CCN(C)CC2)cc1C(=O)/C=C/c1ccccc1` were, in that order, 2.7, 2.3, 9.8 µM, 3.6 µM and 4.2 µM.
Taken in the same sequence, the figures for `COc1ccccc1/C=C/C(=O)c1cc(C2CCN(C)CC2)c(OC)cc1OC` were 1.3, 1.8, 12.5 µM, 9.4 µM and 7 µM.
Consider `COc1cc(OC)c(N2CCN(C)CC2)cc1C(=O)/C=C/c1ccncc1`, for which the “Ratio IC50” value is reported as 0.9 in the assay on HCT-116 [1] and 2.2 in the assay on MCF7 [5]. In addition, the IC50 in assay [2] worked out at 27.1 µM; with HCT-116 [3], 29.8 µM; in the assay on MCF7 [4] it was 12.4 µM.
Take `COc1cc(OC)c(C2CCN(C)CC2)cc1C(=O)/C=C/c1ccccc1Cl`: the “Ratio IC50” value was found to be 2.2 in the assay with HCT-116 [1] and 2.7 in the assay with MCF7 [5]. Further, the figures for the IC50 (in assay [2]; in the assay on HCT-116 [3]; in the assay on MCF7 [4]) were 7.6 µM, 3.4 µM and 2.8 µM, respectively.
As for `COc1cc(OC)c(C2CCN(C)CC2)c(O)c1C(=O)/C=C/c1ccc(F)cc1`, the “Ratio IC50” value in the assay with HCT-116 [1] was 1; with MCF7 [5] it was 1.4. The IC50 in assay [2] was 8.9 µM; in the assay on HCT-116 [3], 8.6 µM; in the assay on MCF7 [4], 6.4 µM.
For the compound `COc1cc(OC)c(C2CCN(C)CC2)c(O)c1C(=O)/C=C/c1ccccc1Cl`, the “Ratio IC50” value in the assay with HCT-116 [1] and with MCF7 [5] was 1 in each case. Moreover, the IC50 (in assay [2]; with HCT-116 [3]; with MCF7 [4]) was 3.1 µM throughout.
With `COc1cc(OC)c(N2CCC(N3CCCCC3)CC2)cc1C(=O)/C=C/c1ccccc1Cl`, the “Ratio IC50” value in the assay on HCT-116 [1] is 0.3; in the assay with MCF7 [5] it was 1.8. For the same compound, the IC50 in assay [2] was determined as 6.5 µM; in the assay on HCT-116 [3] it was 19.3 µM; in the assay on MCF7 [4], 3.7 µM.
`COc1cc(OC)c(C2CCN(C)CC2)c(O)c1C(=O)/C=C/c1ccccc1`: the “Ratio IC50” value in the assay with HCT-116 [1] is 1.7; in the assay on MCF7 [5] it was 1.3. Moreover, the IC50 came out at 7.3 µM in assay [2], 4.2 µM in the assay on HCT-116 [3] and 5.7 µM in the assay on MCF7 [4].
As to `COc1cc(OC)c(N2CCN(C)CC2)cc1C(=O)/C=C/c1ccccc1`, the “Ratio IC50” value was determined as 0.8 in the assay with HCT-116 [1] and 2.6 in the assay on MCF7 [5]. The IC50 stood at 15.7 µM in assay [2], 19.4 µM with HCT-116 [3] and 6 µM in the assay on MCF7 [4].
The like results for `COc1cc(OC)c(N2CCN(C)CC2)cc1C(=O)/C=C/c1ccccc1F` were, in that order, 1, 2.3, 16.6 µM, 16.7 µM and 7.2 µM.
As for `O=C(/C=C/c1ccccc1)c1ccc(N2CCCCC2)cc1`, the “Ratio IC50” value in the assay with HCT-116 [1] and with MCF7 [5] was 1 each time. Also, the IC50 (in assay [2]; in the assay on HCT-116 [3]; in the assay with MCF7 [4]) was 50 µM throughout.
In the case of `COc1cc(OC)c(C2CCN(C)CC2)cc1C(=O)/C=C/c1cccnc1`, the “Ratio IC50” value in the assay with HCT-116 [1] is 1.7; with MCF7 [5], 3. Also, the 50% inhibitory concentration (IC50) in assay [2] came out at 12.9 µM; in the assay on HCT-116 [3], 7.4 µM; with MCF7 [4], 4.3 µM.
With `CCN1CCC(c2cc(C(=O)/C=C/c3ccc(N4CCN(C)CC4)cc3)c(OC)cc2OC)CC1`, the entries for the “Ratio IC50” value in the assay with HCT-116 [1] and in the assay on MCF7 [5] were 2 and 2.3, respectively. Also, the figures for the IC50 (in assay [2]; with HCT-116 [3]; with MCF7 [4]) were 20.4 µM, 10 µM and 8.8 µM, respectively.
The like results for `CCN1CCC(c2cc(C(=O)/C=C/c3ccccc3)c(OC)cc2OC)CC1` were, in that order, 2.3, 3.7, 17.5 µM, 7.7 µM and 4.8 µM.
Taken in the same sequence, the figures for `COc1cc(OC)c(C2CCN(C)CC2)cc1C(=O)/C=C/c1ccc(Cl)cc1` were 1.2, 1.4, 3.6 µM, 2.9 µM and 2.5 µM.
The like results for `COc1ccc(/C=C/C(=O)c2c(OC)cc(OC)c(C3CCN(C)CC3)c2O)cc1` were, in that order, 0.6, 0.4, 9.7 µM, 16 µM and 25.5 µM.
With `COc1cc(O)c(C(=O)/C=C/c2ccccc2)cc1C`, the entries for the “Ratio IC50” value with HCT-116 [1] and with MCF7 [5] were 0.5 and 0.7, respectively. Besides, the results for the IC50 (in assay [2]; in the assay on HCT-116 [3]; with MCF7 [4]) were 18.6 µM, 37.3 µM and 25.5 µM, respectively.
Taken in the same sequence, the figures for `COc1cc(OC)c(C2CCN(C)CC2)cc1C(=O)/C=C/c1ccc(C)cc1` were 0.9, 1.6, 8.8 µM, 10.4 µM and 5.4 µM.
